Results collected from several papers.
PADI4: Protein-arginine deiminase type-4 (PADI4, Homo sapiens, UniProt Q9UM07)
PKN1: Serine/threonine-protein kinase N1 (PKN1, Homo sapiens, UniProt Q16512)
MAOB: Amine oxidase [flavin-containing] B (MAOB, Homo sapiens, UniProt P27338)
CA9: Carbonic anhydrase 9 (CA9, Homo sapiens, UniProt Q16790)
HRH1: Histamine H1 receptor (HRH1, Homo sapiens, UniProt P35367)

With `CC(C)(C)n1nnc([C@H](CCCNC(=N)CCl)NC(=O)c2ccc(-c3ccccc3)cc2)n1` the kinact/KI was 102 M⁻¹ s⁻¹ (PADI4; enzyme activity, inhibitor).
`C[C@H]1Oc2cc(cnc2N)-c2c(nn(C)c2C#N)CN(C)C(=O)c2ccc(F)cc21` gave an activity vs control of 90% (PKN1; enzyme activity, inhibitor; 1 µM).
`O=C(Nc1cccc(Cl)c1)c1ccc([N+](=O)[O-])cc1Cl` has an inhibition of 36% (MAOB; enzyme activity, inhibitor; 1 µM, 20 min).
With `CCOC(=O)C1CSc2[nH]c(=O)sc2C1c1cn(-c2ccccc2)nc1-c1ccc(OC)cc1` (stereo not drawn) the inhibition was 84.9% (CA9; enzyme activity, inhibitor; 10 µM).
With `O=C(Nc1ccc([N+](=O)[O-])cc1Cl)c1ccc(Cl)cc1` the inhibition was 25% (MAOB; enzyme activity, inhibitor; 1 µM, 20 min).
For `Cn1cc(-c2cc3c(N4CCN(c5ncc([C@@](C)(N)c6ccc(F)cc6)cn5)CC4)ncnn3c2)cn1`, the activity vs control was 87% (PKN1; enzyme activity, inhibitor; 1 µM).
`N=C(CCl)NCCC[C@H](NC(=O)c1ccc(-c2ccccc2)cc1)c1nn[nH]n1` gave a kinact/KI of 398 M⁻¹ s⁻¹ (PADI4; enzyme activity, inhibitor).
`O=C(Nc1cc(Cl)ccc1O)c1ccc([N+](=O)[O-])cc1Cl` has an inhibition of 36% (MAOB; enzyme activity, inhibitor; 1 µM, 20 min).
For `COc1cc2ncn(-c3cc(OCc4ccccc4C(F)(F)F)c(C(N)=O)s3)c2cc1OC`, the activity vs control was 56% (PKN1; enzyme activity, inhibitor; 1 µM).
The Emax of `O=C(Nc1ccc(N2C(=O)c3ccccc3C2=O)c(Cl)c1)c1ncccc1Cl` is reported as 102% (Metabotropic glutamate receptor 1 (GRM1, Homo sapiens, UniProt Q13255); calcium signal, positive allosteric modulator; T-REx-293).
`N=C(N)NCCC[C@H](NC(=O)[C@H](Cc1ccccc1)NC(=O)[C@@H](N)Cc1c[nH]cn1)C(=O)N[C@@H](Cc1c[nH]c2ccccc12)C(=O)O` has an Emax of 85% (Melanocortin receptor 5 (Mus musculus, UniProt P41149); cAMP, agonist; HEK293).
With `Cc1ccc(-c2nn(-c3ccccc3)cc2C2c3sc(=O)[nH]c3SC3C(=O)N(c4ccccc4)C(=O)C32)cc1` (stereo not drawn) the inhibition was 17.8% (CA9; enzyme activity, inhibitor; 10 nM).
`O=C(Nc1ccccn1)c1ccc(Cl)cc1` has an inhibition of 11% (MAOB; enzyme activity, inhibitor; 1 µM, 20 min).
`Cc1cn(-c2cc(NC(=O)c3ccc(C)c(Nc4nccc(-c5cnccn5)n4)c3)cc(C(F)(F)F)c2)cn1` has an activity vs control of 66% (PKN1; enzyme activity, inhibitor; 1 µM).
For `O=C(Nc1ccccc1)c1ccccc1O`, the inhibition was 5% (MAOB; enzyme activity, inhibitor; 1 µM, 20 min).
`S=C(NCc1ccc2c(c1)OCO2)N1CCN(c2ncnc3c2oc2ccccc23)CC1` has an activity vs control of 98% (PKN1; enzyme activity, inhibitor; 1 µM).
With `N#CC1CSc2[nH]c(=O)sc2C1c1cn(-c2ccccc2)nc1-c1ccc(Br)cc1` (stereo not drawn) the inhibition was 88.5% (CA9; enzyme activity, inhibitor; 10 µM).
The inhibition of `COc1cc([N+](=O)[O-])ccc1NC(=O)c1cc(Cl)ccc1O` is reported as -2% (MAOB; enzyme activity, inhibitor; 1 µM, 20 min).
`CN1CCC(C2c3ccccc3C=Cc3ccccc32)CC1` gave a kon of 667000 M⁻¹ s⁻¹ (HRH1; binding).
With `COc1cc(NC(C)=O)c(Cl)cc1C(=O)Nc1nccs1` the inhibition was 2.5% (Beta-1 adrenergic receptor (ADRB1, Homo sapiens, UniProt P08588); cell-free assay; 10 µM).
`C[S+]([O-])c1ccc(-c2nc(-c3ccncc3)c(-c3ccc(F)cc3)[nH]2)cc1` (stereo not drawn) gave an activity vs control of 73% (PKN1; enzyme activity, inhibitor; 1 µM).
`CN1CCC(C2c3ccccc3CCc3ccccc32)CC1` gave a koff of 0.000475 s⁻¹ (HRH1; binding).
The inhibition of `Nc1ccc(O)c(C(=O)Nc2ccccc2)c1` is reported as 11% (MAOB; enzyme activity, inhibitor; 1 µM, 20 min).
The activity vs control of `COc1cc2ncnc(Nc3ccc(F)c(Cl)c3)c2cc1NC(=O)/C=C/CN1CCCCC1` is reported as 87% (PKN1; enzyme activity, inhibitor; 1 µM).
